Key:
Mus musculus [1] = experiment: Motor coordination of mouse as number of falls in 30 sec was reported after 100 mg/kg intraperitoneal dose using rotarod test; format: functional
Procedure, shortened: (§1)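 Male CD-1 mice are dosed po in 1% CMC (flumazenil ip). Falls from a rota rod turning at 24 rpm are counted over 30 s, 25 min after drug administration, and compared with vehicle-treated mice. Means ± SEM.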

Mus musculus [2] = experiment: Motor coordination of mouse as number of falls in 30 sec was reported after 30 mg/kg intraperitoneal dose using rotarod test; format: functional; procedure, shortened: as §1
Mus musculus [3] = experiment: Anxiolytic activity in mice using light-dark box and no. of transfers between compartments were reported at 100 mg/kg intraperitoneal dose; format: functional
Mus musculus [4] = experiment: Anxiolytic activity in mice using light-dark box and no. of transfers between compartments were reported at 30 mg/kg intraperitoneal dose; format: functional
Mus musculus [5] = experiment: Anxiolytic activity in mice using light-dark box and % time spent in light was reported at 100 mg/kg intraperitoneal dose; format: functional
Mus musculus [6] = experiment: Anxiolytic activity in mice using light-dark box and % time spent in light was reported at 30 mg/kg intraperitoneal dose; format: functional
Mus musculus [7] = experiment: Percent anticonvulsant activity against pentylenetetrazole (PTZ)-induced attacks at 100 mg/kg intraperitoneal dose.; format: functional
Mus musculus [8] = experiment: Percent anticonvulsant activity against pentylenetetrazole (PTZ)-induced attacks at 30 mg/kg intraperitoneal dose.; format: functional
[9] = target: GABA-A receptor; anion channel; parameters: species or system Bos taurus
[10] = Displacement of [3H]-Ro-15-1788 from rat GABA-A receptor alpha-2-beta-2-gamma-2 subunits expressed in HEK293 cells; format: cell-based
Procedure, shortened: (§2)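 Recombinant rat GABA-A subtypes are stably expressed in HEK293 cells grown in MEM/EBSS with 10% FCS at 37 °C. Membranes are made in 10 mM potassium phosphate pH 7.4 and resuspended with 100 mM KCl. Incubation uses 1–2 nM [3H]Ro15-1788 with compound at 10^-9–10^-5 M (≥6 concentrations), 1 h at 4 °C. […] Ki comes from Cheng–Prusoff, n=5, in triplicate.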

[11] = target: T1, GABA-A receptor; alpha-1/beta-2/gamma-2 (Rattus norvegicus, UniProt P18508+P62813+P63138); experiment: (§3) Displacement of [3H]Ro-151788 from rat GABA-A receptor alpha-1-beta-2-gamma-2 subunits expressed in HEK293 cells; format: cell-based
Procedure, shortened: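 Membranes from HEK293 cells stably expressing recombinant rat GABA-A subtypes, homogenized in 10 mM potassium phosphate pH 7.4 and resuspended with 100 mM KCl. Incubation with 1–2 nM [3H]Ro15-1788 and test compound (10^-9–10^-5 M, at least six concentrations; DMSO ≤1%) for 1 h at 4 °C to equilibrium.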

[12] = target: GABA A receptor alpha-3/beta-2/gamma-2 (Rattus norvegicus, UniProt P18508+P20236+P63138); experiment: Displacement of [3H]Ro-151788 from rat GABA-A receptor alpha-3-beta-2-gamma-2 subunits expressed in HEK293 cells; format: cell-based
[13] = Displacement of [3H]Ro-151788 from rat GABA-A receptor alpha-5-beta-3-gamma-2 subunits expressed in HEK293 cells; format: cell-based; procedure, shortened: as §2
Mus musculus [14] = experiment: Percent anticonvulsant activity against pentylenetetrazole (PTZ)-induced attacks at 1 mg/kg peroral dose; format: functional; conditions: route oral
Procedure, shortened: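 Male CD-1 mice are dosed po in 1% CMC (flumazenil ip). PTZ (90 mg/kg sc, in 0.9% saline) is injected 30 min later. Clonic generalized convulsions are scored over 30 min, with % protection compared with controls by χ2 analysis.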

Mus musculus [15] = experiment: Percent anticonvulsant activity against pentylenetetrazole (PTZ)-induced attacks at 10 mg/kg peroral dose; format: functional; conditions: route oral
Procedure, shortened: (§4)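 Male CD-1 mice dosed po in 1% carboxymethylcellulose, 30 min before PTZ (90 mg/kg sc, in 0.9% saline). Occurrence of clonic generalized convulsions noted over 30 min; χ² analysis vs control mice.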

Mus musculus [16] = experiment: Percent anticonvulsant activity against pentylenetetrazole (PTZ)-induced attacks at 100 mg/kg peroral dose; format: functional; conditions: route oral; procedure, shortened: as §4
Mus musculus [17] = experiment: Percent anticonvulsant activity against pentylenetetrazole (PTZ)-induced attacks at 3 mg/kg peroral dose; format: functional; conditions: route oral; procedure, shortened: as §4
Mus musculus [18] = experiment: Percent anticonvulsant activity against pentylenetetrazole (PTZ)-induced attacks at 30 mg/kg peroral dose; format: functional; conditions: route oral; procedure, shortened: as §4
Mus musculus [19] = experiment: Anxiolytic activity in mice using light-dark box and % time spent in light was reported at 1 mg/kg peroral dose; format: functional; conditions: route oral
Procedure, shortened: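 Light-dark box in male CD-1 mice. Ligands are given po in 1% CMC, flumazenil ip. Each mouse is placed in the centre of the lit area facing away from the dark one and explores for 5 min. Time in the illuminated side and number of transfers between compartments are recorded. Means ± SEM.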

Mus musculus [20] = experiment: Anxiolytic activity in mice using light-dark box and % time spent in light was reported at 10 mg/kg peroral dose; format: functional; conditions: route oral
Procedure, shortened: (§5)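 Male CD-1 mice (22–24 g) given drug po in 1% carboxymethylcellulose (10 mL/kg). Each mouse placed in the centre of the lighted area facing away from the dark compartment and allowed to explore for 5 min; time spent in the illuminated side and number of transfers between compartments recorded. Tests run between 10:00 and 15:00.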

Mus musculus [21] = experiment: Anxiolytic activity in mice using light-dark box and % time spent in light was reported at 100 mg/kg peroral dose; format: functional; conditions: route oral; procedure, shortened: as §5
Mus musculus [22] = experiment: Anxiolytic activity in mice using light-dark box and % time spent in light was reported at 3 mg/kg peroral dose; format: functional; conditions: route oral; procedure, shortened: as §5
Mus musculus [23] = experiment: Anxiolytic activity in mice using light-dark box and % time spent in light was reported at 30 mg/kg peroral dose; format: functional; conditions: route oral; procedure, shortened: as §5
Mus musculus [24] = experiment: Motor coordination of mouse as number of falls in 30 sec was reported after 1 mg/kg peroral dose using rotarod test; format: functional; conditions: route oral; procedure, shortened: as §1
Mus musculus [25] = experiment: Motor coordination of mouse as number of falls in 30 sec was reported after 10 mg/kg peroral dose using rotarod test; format: functional; conditions: route oral; procedure, shortened: as §1
Mus musculus [26] = experiment: Motor coordination of mouse as number of falls in 30 sec was reported after 100 mg/kg peroral dose using rotarod test; format: functional; conditions: route oral
Procedure, shortened: (§6)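 Male CD-1 mice dosed po (suspension in 1% carboxymethylcellulose, 10 mL/kg). Rota rod turning at 24 rpm; falls from the rod counted over 30 s, 25 min after drug administration.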

Mus musculus [27] = experiment: Motor coordination of mouse as number of falls in 30 sec was reported after 3 mg/kg peroral dose using rotarod test; format: functional; conditions: route oral; procedure, shortened: as §6
Mus musculus [28] = experiment: Motor coordination of mouse as number of falls in 30 sec was reported after 30 mg/kg peroral dose using rotarod test; format: functional; conditions: route oral; procedure, shortened: as §6
Mus musculus [29] = experiment: Anxiolytic activity in mice using light-dark box and no. of transfers between compartments were reported at 100 mg/kg peroral dose; format: functional; conditions: route oral; procedure, shortened: as §5
Mus musculus [30] = experiment: Anxiolytic activity in mice using light-dark box and no. of transfers between compartments were reported at 1 mg/kg peroral dose; format: functional; conditions: route oral; procedure, shortened: as §5
Mus musculus [31] = experiment: Anxiolytic activity in mice using light-dark box and no. of transfers between compartments were reported at 3 mg/kg peroral dose; format: functional; conditions: route oral; procedure, shortened: as §5
Mus musculus [32] = experiment: Anxiolytic activity in mice using light-dark box and no. of transfers between compartments were reported at 30 mg/kg peroral dose; format: functional; conditions: route oral; procedure, shortened: as §5
[33] = Anticonvulsant activity electroshock induced convulsions and % lethality obtained at dose of 30 mg/kg; format: organism-based; parameters: dose 30 mg/kg; conditions: mouse, in vivo, read-out: Lethality
Procedure, shortened: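 Male CD-1 mice (22–24 g), groups of 10–16, dosed po in 1% carboxymethylcellulose at 10 mL/kg. Electroshock (40 mA, 0.2 s, 50 Hz) applied to the corneas 30 min after dosing. End point is tonic hind limb extension; % protection and % lethality are recorded against vehicle-treated mice (χ2 analysis).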

Mus musculus [34] = experiment: Anticonvulsant activity electroshock induced convulsions in hind limb of mice at a dose of 30 mg/kg; format: functional, Hindlimb
Procedure, shortened: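 Male CD-1 mice (22–24 g); oral dosing as suspension in 1% carboxymethylcellulose (10 mL/kg), 30 min before corneal electroshock (40 mA, 0.2 s, 50 Hz). Groups of 10–16 mice; end point tonic hind limb extension; lethality also recorded; χ² analysis vs CMC-treated mice.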

Mus musculus [35] = experiment: Anxiolytic activity in mice using light-dark box and no. of transfers between compartments were reported at 10 mg/kg peroral dose; format: functional; conditions: route oral; procedure, shortened: as §5
[36] = target: T1, GABA-A receptor; alpha-1/beta-2/gamma-2; experiment: as §3; format: cell-based; remark: listed apart in the source

GABA A receptor alpha-3/beta-2/gamma-2, sequence (P18508 whole entry): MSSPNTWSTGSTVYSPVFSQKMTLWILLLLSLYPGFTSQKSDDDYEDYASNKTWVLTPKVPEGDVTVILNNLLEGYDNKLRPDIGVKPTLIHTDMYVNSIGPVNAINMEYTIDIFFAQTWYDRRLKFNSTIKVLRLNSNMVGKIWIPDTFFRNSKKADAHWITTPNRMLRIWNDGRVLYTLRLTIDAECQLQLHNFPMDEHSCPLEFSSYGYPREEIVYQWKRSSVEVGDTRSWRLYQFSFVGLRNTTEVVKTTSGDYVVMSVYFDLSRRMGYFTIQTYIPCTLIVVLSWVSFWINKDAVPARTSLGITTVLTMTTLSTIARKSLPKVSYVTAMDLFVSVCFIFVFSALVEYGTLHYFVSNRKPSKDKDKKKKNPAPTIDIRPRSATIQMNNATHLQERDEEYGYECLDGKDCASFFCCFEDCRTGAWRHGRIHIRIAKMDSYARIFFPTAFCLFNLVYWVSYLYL
GABA A receptor alpha-3/beta-2/gamma-2, sequence (P20236 whole entry): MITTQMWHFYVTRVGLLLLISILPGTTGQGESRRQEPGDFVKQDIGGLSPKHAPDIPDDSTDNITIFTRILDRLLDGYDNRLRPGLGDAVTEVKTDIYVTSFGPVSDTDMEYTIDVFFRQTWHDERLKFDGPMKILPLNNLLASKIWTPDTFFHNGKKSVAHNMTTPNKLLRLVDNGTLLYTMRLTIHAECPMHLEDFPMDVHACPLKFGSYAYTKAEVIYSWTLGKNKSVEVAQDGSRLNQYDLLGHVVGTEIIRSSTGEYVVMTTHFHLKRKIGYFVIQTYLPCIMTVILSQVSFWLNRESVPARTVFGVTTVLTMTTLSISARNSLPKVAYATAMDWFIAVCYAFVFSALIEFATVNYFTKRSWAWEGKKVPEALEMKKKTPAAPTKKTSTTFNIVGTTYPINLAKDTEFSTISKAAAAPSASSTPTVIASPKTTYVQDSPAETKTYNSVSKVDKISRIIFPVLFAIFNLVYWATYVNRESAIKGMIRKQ
GABA A receptor alpha-3/beta-2/gamma-2, sequence (P63138 whole entry): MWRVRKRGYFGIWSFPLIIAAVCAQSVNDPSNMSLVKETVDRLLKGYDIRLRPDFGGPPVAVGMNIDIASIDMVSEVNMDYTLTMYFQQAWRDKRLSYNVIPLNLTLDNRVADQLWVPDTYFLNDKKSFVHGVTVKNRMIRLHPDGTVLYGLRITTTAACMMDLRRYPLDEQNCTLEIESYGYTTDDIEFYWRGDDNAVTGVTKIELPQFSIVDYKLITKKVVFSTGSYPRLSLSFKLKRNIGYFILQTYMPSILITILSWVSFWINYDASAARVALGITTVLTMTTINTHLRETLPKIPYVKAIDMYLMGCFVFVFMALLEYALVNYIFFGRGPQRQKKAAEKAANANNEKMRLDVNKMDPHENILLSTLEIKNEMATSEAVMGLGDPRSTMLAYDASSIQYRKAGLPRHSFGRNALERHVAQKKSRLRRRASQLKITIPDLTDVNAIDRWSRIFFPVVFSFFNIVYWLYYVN
T1 sequence (P18508 whole entry): as the sequence (P18508 whole entry) above
T1 sequence (P62813 whole entry): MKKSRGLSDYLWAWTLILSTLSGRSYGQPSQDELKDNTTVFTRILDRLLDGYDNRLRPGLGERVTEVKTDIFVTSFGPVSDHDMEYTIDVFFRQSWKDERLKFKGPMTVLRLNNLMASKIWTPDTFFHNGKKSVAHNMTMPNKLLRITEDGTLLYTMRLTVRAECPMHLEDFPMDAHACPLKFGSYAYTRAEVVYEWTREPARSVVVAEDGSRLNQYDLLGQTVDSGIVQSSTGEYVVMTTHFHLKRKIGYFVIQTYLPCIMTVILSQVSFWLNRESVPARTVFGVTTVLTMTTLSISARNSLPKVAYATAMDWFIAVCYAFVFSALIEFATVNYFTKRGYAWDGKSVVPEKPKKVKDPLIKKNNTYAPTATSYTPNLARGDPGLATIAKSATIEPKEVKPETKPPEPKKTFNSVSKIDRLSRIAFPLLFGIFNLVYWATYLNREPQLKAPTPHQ
T1 sequence (P63138 whole entry): as the sequence (P63138 whole entry) above

CCOC(=O)c1ncn2c1CN(C)C(=O)c1cc(F)ccc1-2 [FLUMAZENIL]
No. of falls (Mus musculus [1]): 0.4
No. of falls (Mus musculus [2]): 0.33
No. of transfers (Mus musculus [3]): 15.2
No. of transfers (Mus musculus [4]): 11.8
Activity (Mus musculus [5]): 119%
Activity (Mus musculus [6]): 90.36%
Activity (Mus musculus [7]): 5.3%
Activity (Mus musculus [8]): 11.1%

O=C(OCc1cccs1)c1cnn2c1n[n+]([O-])c1ccc(Cl)cc12
Ki [9]: 6.8 nM
Ki [10]: 26 nM
Ki [11]: 3 nM
Ki [12]: 12 nM
Ki [13]: 8.6 nM
Activity (Mus musculus [14]): 20%
Activity (Mus musculus [15]): 15.38%
Activity (Mus musculus [16]): 20%
Activity (Mus musculus [17]): 0%
Activity (Mus musculus [18]): 40%
Activity (Mus musculus [19]): 12.89%
Activity (Mus musculus [20]): 155.1%
Activity (Mus musculus [21]): 157.1%
Activity (Mus musculus [22]): 170.8%
Activity (Mus musculus [23]): 144.3%
No. of falls (Mus musculus [24]): 0.1
No. of falls (Mus musculus [25]): 0.15
No. of falls (Mus musculus [26]): 0
No. of falls (Mus musculus [27]): 0.1
No. of falls (Mus musculus [28]): 0.1
No. of transfers (Mus musculus [29]): 14.6
No. of transfers (Mus musculus [30]): 21.1
No. of transfers (Mus musculus [31]): 15.6
No. of transfers (Mus musculus [32]): 20.5
mortality [33]: 40%
Activity (Mus musculus [34]): 0%
No. of transfers (Mus musculus [35]): 16.6

[O-][n+]1nc2c(-c3ccsc3)cnn2c2cc(Cl)ccc21
Ki [10]: 12 nM
Ki [36]: 4.1 nM
Ki [12]: 33 nM
Ki [13]: 18 nM

— ChEMBL document CHEMBL1135690, “Benzodiazepine receptor ligands. 7. Synthesis and pharmacological evaluation of new 3-esters of the 8-chloropyrazolo[5,1-c][1,2,4]benzotriazine 5-oxide. 3-(2-Thienylmethoxycarbonyl) derivative: an anxioselective agent in rodents” (J Med Chem, 2002)
